Assay results from ChEMBL document CHEMBL1255429, “Efflux pumps are involved in the defense of Gram-negative bacteria against the natural products isobavachalcone and diospyrone” (2010).

How the values were obtained:
Type in all cases: functional
[1] = system: Pseudomonas aeruginosa; assay: Antimicrobial activity against Pseudomonas aeruginosa PA124 after 18 hrs by rapid INT colorimetric assay in presence of efflux pump inhibitor phenylalanine arginine; conditions: PA124, 18 h
[2] = system: Klebsiella aerogenes; assay: Antimicrobial activity against Enterobacter aerogenes EA3 after 18 hrs by rapid INT colorimetric assay; conditions: EA3, 18 h
Method in brief: (§1)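 Strains precultured overnight on Mueller-Hinton agar. Sample dissolved in DMSO-MHB, twofold serial dilutions in MHB, inoculum 1.5 × 10^6 CFU/ml; final DMSO below 2.5%. Incubated 37°C 18 h, then 0.2 mg/ml INT added, 30 min at 37°C. MIC = lowest concentration preventing yellow-to-pink change (complete growth inhibition). DMSO-only wells as negative control.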

[3] = system: Klebsiella aerogenes; assay: Antimicrobial activity against Enterobacter aerogenes EA5 after 18 hrs by rapid INT colorimetric assay in presence of efflux pump inhibitor phenylalanine arginine; conditions: EA5, 18 h
[4] = system: Escherichia coli; assay: Antimicrobial activity against tetracycline-resistant Escherichia coli AG102 after 18 hrs by rapid INT colorimetric assay in presence of efflux pump inhibitor phenylalanine arginine; conditions: AG102, 18 h
Method in brief: (§2)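 Broth microdilution MIC in Mueller-Hinton broth with PAßN at a final 20 μg/ml throughout. Twofold dilutions of sample from DMSO-MHB stock; inoculum 1.5 × 10^6 CFU/ml; 18 h at 37°C, final DMSO <2.5%. Growth read by INT (0.2 mg/ml, 30 min, 37°C). MIC taken as lowest concentration with no pink colour.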

[5] = system: Klebsiella aerogenes; assay: Antimicrobial activity against Enterobacter aerogenes EA298 after 18 hrs by rapid INT colorimetric assay in presence of efflux pump inhibitor phenylalanine arginine; conditions: EA298, 18 h
[6] = system: Escherichia coli; assay: Antimicrobial activity against Escherichia coli AG100 after 18 hrs by rapid INT colorimetric assay in presence of efflux pump inhibitor phenylalanine arginine; conditions: AG100, 18 h
[7] = system: Klebsiella aerogenes; assay: Antimicrobial activity against Enterobacter aerogenes EA289 after 18 hrs by rapid INT colorimetric assay; conditions: EA289, 18 h; method in brief: as §1
[8] = system: Escherichia coli; assay: Antimicrobial activity against Escherichia coli AG100A after 18 hrs by rapid INT colorimetric assay
Method in brief: (§3)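 Strains precultured overnight on Mueller-Hinton agar. Samples dissolved in DMSO-MHB, serially diluted twofold in MHB, inoculum 1.5 × 10^6 CFU/ml in MHB added; 37°C, 18 h; final DMSO <2.5%. 0.2 mg/ml INT then added, 30 min at 37°C. MIC = lowest concentration preventing yellow-to-pink reduction, i.e. complete growth inhibition.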

[9] = system: Enterobacter cloacae; assay: Antimicrobial activity against Enterobacter cloacae Ec1194 after 18 hrs by rapid INT colorimetric assay; conditions: Ec1194, 18 h; method in brief: as §1
[10] = system: Klebsiella aerogenes; assay: Antimicrobial activity against Enterobacter aerogenes EA-CM64 after 18 hrs by rapid INT colorimetric assay; conditions: EA-CM64, 18 h; method in brief: as §3
[11] = system: Klebsiella aerogenes; assay: Antimicrobial activity against Enterobacter aerogenes EA27 after 18 hrs by rapid INT colorimetric assay; conditions: EA27, 18 h; method in brief: as §1
[12] = system: Klebsiella aerogenes; assay: Antimicrobial activity against Enterobacter aerogenes EA298 after 18 hrs by rapid INT colorimetric assay; conditions: EA298, 18 h; method in brief: as §3
[13] = system: Klebsiella pneumoniae; assay: Antimicrobial activity against Klebsiella pneumoniae ATCC 11296 after 18 hrs by rapid INT colorimetric assay; conditions: ATCC 11296, 18 h; method in brief: as §3
[14] = system: Klebsiella pneumoniae; assay: Antimicrobial activity against Klebsiella pneumoniae KP55 after 18 hrs by rapid INT colorimetric assay; conditions: KP55, 18 h; method in brief: as §1
[15] = system: Klebsiella aerogenes; assay: Antimicrobial activity against Enterobacter aerogenes ATCC 13048 after 18 hrs by rapid INT colorimetric assay; conditions: ATCC 13048, 18 h; method in brief: as §1
[16] = system: Enterobacter cloacae; assay: Antimicrobial activity against Enterobacter cloacae Ec07769 after 18 hrs by rapid INT colorimetric assay in presence of efflux pump inhibitor phenylalanine arginine; conditions: Ec07769, 18 h
[17] = system: Escherichia coli; assay: Antimicrobial activity against tetracycline-resistant Escherichia coli AG100A after 18 hrs by rapid INT colorimetric assay; method in brief: as §3
[18] = system: Klebsiella pneumoniae; assay: Antimicrobial activity against Klebsiella pneumoniae ATCC 11296 after 18 hrs by rapid INT colorimetric assay in presence of efflux pump inhibitor phenylalanine arginine; conditions: ATCC 11296, 18 h
[19] = system: Escherichia coli; assay: Antimicrobial activity against Escherichia coli ATCC 10536 after 18 hrs by rapid INT colorimetric assay; conditions: ATCC 10536, 18 h; method in brief: as §1
[20] = system: Klebsiella pneumoniae; assay: Antimicrobial activity against Klebsiella pneumoniae KP63 after 18 hrs by rapid INT colorimetric assay in presence of efflux pump inhibitor phenylalanine arginine; conditions: KP63, 18 h
[21] = system: Klebsiella aerogenes; assay: Antimicrobial activity against Enterobacter aerogenes EA5 after 18 hrs by rapid INT colorimetric assay; conditions: EA5, 18 h; method in brief: as §1
[22] = system: Klebsiella aerogenes; assay: Antimicrobial activity against Enterobacter aerogenes EA289 after 18 hrs by rapid INT colorimetric assay in presence of efflux pump inhibitor phenylalanine arginine; conditions: EA289, 18 h
[23] = system: Klebsiella pneumoniae; assay: Antimicrobial activity against Klebsiella pneumoniae KP55 after 18 hrs by rapid INT colorimetric assay in presence of efflux pump inhibitor phenylalanine arginine; conditions: KP55, 18 h
[24] = system: Escherichia coli; assay: Antimicrobial activity against Escherichia coli ATCC 8739 after 18 hrs by rapid INT colorimetric assay in presence of efflux pump inhibitor phenylalanine arginine; conditions: ATCC 8739, 18 h; method in brief: as §2
[25] = system: Escherichia coli; assay: Antimicrobial activity against Escherichia coli ATCC 8739 after 18 hrs by rapid INT colorimetric assay; conditions: ATCC 8739, 18 h; method in brief: as §3
[26] = system: Klebsiella aerogenes; assay: Antimicrobial activity against Enterobacter aerogenes EA294 after 18 hrs by rapid INT colorimetric assay in presence of efflux pump inhibitor phenylalanine arginine; conditions: EA294, 18 h
[27] = system: Enterobacter cloacae; assay: Antimicrobial activity against Enterobacter cloacae Ec07769 after 18 hrs by rapid INT colorimetric assay; conditions: Ec07769, 18 h; method in brief: as §1
[28] = system: Enterobacter cloacae; assay: Antimicrobial activity against Enterobacter cloacae Ec1194 after 18 hrs by rapid INT colorimetric assay in presence of efflux pump inhibitor phenylalanine arginine; conditions: Ec1194, 18 h; method in brief: as §2
[29] = system: Pseudomonas aeruginosa; assay: Antimicrobial activity against Pseudomonas aeruginosa PA124 after 18 hrs by rapid INT colorimetric assay; conditions: PA124, 18 h; method in brief: as §3
[30] = system: Escherichia coli; assay: Antimicrobial activity against Escherichia coli AG100 after 18 hrs by rapid INT colorimetric assay; conditions: AG100, 18 h; method in brief: as §3
[31] = system: Klebsiella aerogenes; assay: Antimicrobial activity against Enterobacter aerogenes ATCC 13048 after 18 hrs by rapid INT colorimetric assay in presence of efflux pump inhibitor phenylalanine arginine; conditions: ATCC 13048, 18 h
[32] = system: Klebsiella aerogenes; assay: Antimicrobial activity against Enterobacter aerogenes EA294 after 18 hrs by rapid INT colorimetric assay; conditions: EA294, 18 h; method in brief: as §3
[33] = system: Klebsiella aerogenes; assay: Antimicrobial activity against Enterobacter aerogenes EA-CM64 after 18 hrs by rapid INT colorimetric assay in presence of efflux pump inhibitor phenylalanine arginine; conditions: EA-CM64, 18 h
[34] = system: Klebsiella aerogenes; assay: Antimicrobial activity against Enterobacter aerogenes EA3 after 18 hrs by rapid INT colorimetric assay in presence of efflux pump inhibitor phenylalanine arginine; conditions: EA3, 18 h
[35] = system: Pseudomonas aeruginosa; assay: Antimicrobial activity against Pseudomonas aeruginosa PAO1 after 18 hrs by rapid INT colorimetric assay; conditions: PAO1, 18 h; method in brief: as §3
[36] = system: Escherichia coli; assay: Antimicrobial activity against Escherichia coli ATCC 10536 after 18 hrs by rapid INT colorimetric assay in presence of efflux pump inhibitor phenylalanine arginine beta-naphthylamide; conditions: ATCC 10536, 18 h; method in brief: as §2
[37] = system: Escherichia coli; assay: Antimicrobial activity against Escherichia coli AG100A after 18 hrs by rapid INT colorimetric assay in presence of efflux pump inhibitor phenylalanine arginine
[38] = system: Klebsiella aerogenes; assay: Antimicrobial activity against Enterobacter aerogenes EA27 after 18 hrs by rapid INT colorimetric assay in presence of efflux pump inhibitor phenylalanine arginine; conditions: EA27, 18 h
[39] = system: Pseudomonas aeruginosa; assay: Antimicrobial activity against Pseudomonas aeruginosa PAO1 after 18 hrs by rapid INT colorimetric assay in presence of efflux pump inhibitor phenylalanine arginine; conditions: PAO1, 18 h
[40] = system: Escherichia coli; assay: Antimicrobial activity against tetracycline-resistant Escherichia coli AG102 after 18 hrs by rapid INT colorimetric assay; conditions: AG102, 18 h; method in brief: as §3
[41] = system: Escherichia coli; assay: Antimicrobial activity against tetracycline-resistant Escherichia coli AG100A after 18 hrs by rapid INT colorimetric assay in presence of efflux pump inhibitor phenylalanine arginine; method in brief: as §2
[42] = system: Klebsiella pneumoniae; assay: Antimicrobial activity against Klebsiella pneumoniae KP63 after 18 hrs by rapid INT colorimetric assay; conditions: KP63, 18 h; method in brief: as §1

Measured: MIC

O=C(N[C@H](CO)[C@H](O)c1ccc([N+](=O)[O-])cc1)C(Cl)Cl [CHLORAMPHENICOL]
1 µg/mL: [19] | [24] | [28] | [31]
0.5 µg/mL: [8] | [36]
256 µg/mL: [10] | [16] | [29]
8 µg/mL: [1] | [33] | [39]
32 µg/mL: [3] | [14] | [17] | [40]
16 µg/mL: [5] | [26]
2 µg/mL: [4] | [9] | [13] | [18] | [41]
128 µg/mL: [20] | [22] | [34] | [35] | [38]
4 µg/mL: [15] | [23] | [25] | [30]
0.25 µg/mL: [6] | [37]
64 µg/mL: [12] | [32]
> 256 µg/mL: all other assays above

CC1=C(c2c(C)cc(O)c3c2C(=O)C(c2c(O)c4c(C)cccc4oc2=O)=C(c2c(O)c4c(C)cccc4oc2=O)C3=O)C(=O)c2c(O)cccc2C1=O [DIOSPYRONE]
1 µg/mL: [1] | [6]
16 µg/mL: [5] | [17] | [33] | [38]
4 µg/mL: [8] | [20] | [24] | [39]
0.24 µg/mL: [41]
8 µg/mL: [16] | [22] | [23] | [26]
64 µg/mL: [3] | [14] | [29] | [30] | [34] | [35] | [40]
2 µg/mL: [4] | [18] | [28] | [36]
32 µg/mL: [9] | [12] | [13] | [19] | [31] | [42]
0.12 µg/mL: [37]
128 µg/mL: all other assays above
